Test results published in ChEMBL document CHEMBL1122699, “A reappraisal of the effect upon thymidine kinase of thymidine derivatives carrying large groups at the 5'-position” (J Med Chem, 1984).

Assays:
[1] = Thymidine kinase activity was measured by nonradiochemical assay method + TdR (percentage of the control rate measured in the presence of 5 uM Tdr)
How it was run: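 Conditions match the radiochemical assay, but with 5 µM unlabeled TdR: 10 min at 37 °C, stopped by 20-fold dilution in ice-cold water. Nucleotides separated from nucleosides, freeze-dried, dephosphorylated overnight with alkaline phosphatase, then quantified as nucleosides by C18 HPLC (A254/A280). Expressed as % of the control rate with 5 µM TdR, mean of ≥2 experiments.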

[2] = Thymidine kinase activity was measured by radio chemical assay method
How it was run: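 Same L1210 ammonium sulfate enzyme fraction and mix: 5 µM [3H]TdR, 2 mM ATP, 1 mM MgCl2, 10% Me2SO, 45 mM Tris-HCl pH 7.8, 37 °C. Stopped by boiling. [3H]TMP bound to PEI-cellulose squares and counted. Run in parallel with the HPLC assay. Activity given as % of the control rate, mean of at least two experiments.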

L1210 [3] = test: The compound was tested for inhibition of thymidine kinase using […] at concentration 200 uM in L1210 cells; type: cell-based
How it was run: (§1)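 Enzyme: L1210 ascites cell sonicate (50 mM Tris-HCl pH 7.8, 150 mM KCl), 100000g supernatant precipitated at 30% ammonium sulfate saturation. Reaction mix: 5 µM [3H]TdR, 2 mM ATP, 1 mM MgCl2, 10% Me2SO, 45 mM Tris pH 7.8, compound added in Me2SO. Run 10 min at 37 °C, stopped by boiling. [3H]TMP captured on PEI-cellulose, eluted with HCl, counted. % inhibition given as mean ± SE of n determinations.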

[4] = Thymidine kinase activity was measured by nonradiochemical assay method - TdR (percentage of the control rate measured in the presence of 5 µM TdR)
L1210 [5] = test: The compound was tested for inhibition of thymidine kinase using […] at concentration 250 uM in L1210 cells; type: cell-based; how it was run: as §1
L1210 [6] = test: The compound was tested for inhibition of thymidine kinase using […] at concentration 125 uM in L1210 cells; type: cell-based; how it was run: as §1
L1210 [7] = test: The compound was tested for inhibition of thymidine kinase using […] at concentration 50 uM in L1210 cells; type: cell-based; how it was run: as §1

Compound `Cc1cn([C@H]2C[C@H](O)[C@@H](COC(=O)COc3ccc(OCc4ccc([N+](=O)[O-])cc4)cc3)O2)c(=O)[nH]c1=O` has an Activity [1] of 144, an Activity [2] of 62 and an inhibition (L1210 [3]) of 35%. The Activity [4] was 110.
In the case of `Cc1cn([C@H]2C[C@H](O)[C@@H](COC(=O)COc3ccc(OCc4ccccc4)cc3)O2)c(=O)[nH]c1=O`, the Activity [1] is reported as 152, the Activity [2] is reported as 65 and the inhibition (L1210 [5]) is reported as 33%. It also gave an Activity [4] of 118.
With `Cc1cn([C@H]2C[C@H](O)[C@@H](COCCOc3ccc(OCc4ccccc4)cc3)O2)c(=O)[nH]c1=O` the inhibition (L1210 [3]) was 14%.
`Cc1cn(C2CC(O)C(CNC(=O)COc3ccc(OCc4ccccc4)cc3)O2)c(=O)[nH]c1=O` (stereo not given) showed an inhibition (L1210 [6]) of 0%.
With `Cc1cn([C@H]2C[C@H](O)[C@@H](CN)O2)c(=O)[nH]c1=O` the Activity [1] was 27, the Activity [2] was 26 and the Activity [4] was 0. The inhibition (L1210 [7]) was 76%.
Compound `Cc1cn(C2CC(O)C(CNC(=O)COc3ccc(OCc4ccc([N+](=O)[O-])cc4)cc3)O2)c(=O)[nH]c1=O` (stereo not given) has an inhibition (L1210 [6]) of 1%.
